Series [1] relates to K562. Description: Induction of apoptosis in human K562 cells assessed as pre-necrotic cells at 40 uM after 24 hrs using annexin-V FITC/PI double staining by flow cytometry (reference value: 0.36%). In kind it is functional. For orientation: A flow cytometer gives signals particle by particle.
Series [2] addresses T1, Bcr/Abl fusion protein (Homo sapiens) (UniProt P00519+P11274). In words: Inhibition of BCR-ABL-mediated STAT5 phosphorylation in human K562 cells at 40 uM after 6 hrs by phospho-flow cytometry. In kind it is cell-based. The method in brief: (§1)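 K562 cells were treated at 40 μM for 6 h, or left untreated, then fixed. Cells were stained with unlabeled rabbit monoclonal antibodies to pSTAT3, pSTAT5 or pAKT1, detected with Cy5-anti-rabbit IgG, and read by flow cytometry.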

For series [3], the target named is T2, Signal transducer and activator of transcription 5A (Homo sapiens) (UniProt P42229).
T2 sequence (whole entry): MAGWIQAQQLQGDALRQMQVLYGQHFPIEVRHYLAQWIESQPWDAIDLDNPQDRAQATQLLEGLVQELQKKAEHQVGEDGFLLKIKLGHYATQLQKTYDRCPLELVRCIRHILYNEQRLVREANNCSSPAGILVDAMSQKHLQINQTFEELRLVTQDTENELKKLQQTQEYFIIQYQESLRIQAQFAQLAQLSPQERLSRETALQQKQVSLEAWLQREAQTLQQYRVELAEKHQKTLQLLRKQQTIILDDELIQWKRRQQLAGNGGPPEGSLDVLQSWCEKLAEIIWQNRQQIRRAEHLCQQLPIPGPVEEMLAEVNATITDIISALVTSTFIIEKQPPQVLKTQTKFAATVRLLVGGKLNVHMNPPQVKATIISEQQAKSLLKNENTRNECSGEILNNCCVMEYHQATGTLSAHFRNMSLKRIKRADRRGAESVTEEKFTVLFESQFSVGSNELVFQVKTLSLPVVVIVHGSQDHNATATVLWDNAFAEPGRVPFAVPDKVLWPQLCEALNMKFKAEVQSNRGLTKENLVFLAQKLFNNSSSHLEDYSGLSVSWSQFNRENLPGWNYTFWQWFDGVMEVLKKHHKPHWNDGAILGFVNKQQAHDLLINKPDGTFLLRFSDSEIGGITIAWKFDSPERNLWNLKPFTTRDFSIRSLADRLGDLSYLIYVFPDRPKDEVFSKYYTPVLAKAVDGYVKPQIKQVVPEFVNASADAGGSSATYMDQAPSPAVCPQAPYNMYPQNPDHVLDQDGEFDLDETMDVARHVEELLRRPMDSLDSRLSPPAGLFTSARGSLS
In words: Inhibition of STAT5 binding to cyclin D1 promoter region human K562 cells at 40 uM after 6 hrs by chromatin immunoprecipitation assay. In kind it is cell-based. A digest of the protocol: (§2)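 K562 cells were treated at 40 μM for 6 h, cross-linked with 1% formaldehyde and lysed. Chromatin was sonicated to 300–500 bp, keeping 1/20 as input. It was immunoprecipitated overnight at 4 °C with anti-phospho-STAT5 (Tyr694) at 1:50 or control rabbit IgG, pulled down on Protein G agarose, and promoter regions were detected by PCR.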

Series [4] concerns the target T1, Bcr/Abl fusion protein (Homo sapiens). In words: Inhibition of BCR-ABL-mediated STAT5 phosphorylation in human K562 cells after 6 hrs by Western blotting analysis. Type of series: cell-based. The method in brief:
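K562 cells were treated for 6 h and 1 × 10^7 cells were lysed in RIPA buffer. Lysates were run on SDS-PAGE and blotted to PVDF, blocked in 5% BSA/PBS-0.1% Tween 20, and probed for pSTAT5, STAT5, pSTAT3, STAT3 and GAPDH. Detection used HRP anti-rabbit with ECL, and bands were quantified by imaging.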
(In general: In western blotting, separated proteins are transferred to a membrane and probed.)

Series [5] concerns the target T3, Signal transducer and activator of transcription 1-alpha/beta (Homo sapiens, UniProt P42224).
T3 sequence (P42224 whole entry): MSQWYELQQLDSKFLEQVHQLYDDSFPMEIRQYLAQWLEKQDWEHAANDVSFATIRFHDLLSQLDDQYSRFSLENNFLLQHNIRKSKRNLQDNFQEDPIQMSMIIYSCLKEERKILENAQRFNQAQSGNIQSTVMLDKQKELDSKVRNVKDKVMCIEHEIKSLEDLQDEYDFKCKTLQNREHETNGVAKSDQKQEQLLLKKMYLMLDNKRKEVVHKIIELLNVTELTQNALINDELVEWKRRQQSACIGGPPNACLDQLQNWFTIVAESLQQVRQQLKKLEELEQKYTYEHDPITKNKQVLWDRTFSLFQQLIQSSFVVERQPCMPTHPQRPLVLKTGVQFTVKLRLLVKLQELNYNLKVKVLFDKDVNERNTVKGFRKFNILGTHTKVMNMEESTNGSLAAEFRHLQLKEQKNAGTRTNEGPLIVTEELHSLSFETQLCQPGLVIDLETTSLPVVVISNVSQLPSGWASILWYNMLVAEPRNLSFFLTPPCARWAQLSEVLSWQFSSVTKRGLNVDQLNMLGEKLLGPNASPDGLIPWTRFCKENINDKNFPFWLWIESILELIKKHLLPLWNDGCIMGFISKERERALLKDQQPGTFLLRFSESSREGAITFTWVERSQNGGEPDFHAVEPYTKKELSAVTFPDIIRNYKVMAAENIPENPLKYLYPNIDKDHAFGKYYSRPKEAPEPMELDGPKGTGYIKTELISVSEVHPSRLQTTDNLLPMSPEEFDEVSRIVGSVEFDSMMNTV
In words: Displacement of fluorescent probe from the STAT1 after 15 mins by fluorescent polarization assay.

Series [6] can be described thus: Disruption of preformed STAT5 homodimer in NIH3T3 cells co-expressing human EGFR nuclear extracts by electrophoretic mobility shift assay. Type of series: cell-based. A general note: A gel shift assay detects complexes by their altered migration in electrophoresis.
The subject of series [7] is K562. In words: Induction of apoptosis in human K562 cells assessed as early apoptotic cells at 40 uM after 24 hrs using annexin-V FITC/PI double staining by flow cytometry (reference value: 1.26%). In kind it is functional.
For series [8], the system named is K562. In words: Cytotoxicity against human K562 cells expressing STAT5 after 48 hrs by alamar blue fluorescent staining. In kind it is functional, cell-based. The note with it: K562, 48 h. The method in brief:
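Cells seeded at 1 × 10^5 in exponential growth and treated at 10, 20 and 40 μM. Viability was read by Alamar Blue fluorescence daily over 3 consecutive days.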

For series [9], the target named is T2, Signal transducer and activator of transcription 5A (Homo sapiens). In words: Inhibition of STAT5-mediated cyclin D2 expression in human K562 cells at 40 uM after 6 hrs by RT-PCR analysis. In kind it is cell-based. The method in brief: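 K562 cells were treated at 40 μM for 6 h. Transcript levels of the STAT5 target genes were measured by RT-PCR.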
The target is the same in series [10]. In words: Inhibition of STAT5 binding to C-MYC promoter region human K562 cells at 40 uM after 6 hrs by chromatin immunoprecipitation assay. Type of series: cell-based. A digest of the protocol: as §2
The test system of series [11] is K562. Description: Induction of apoptosis in human K562 cells assessed as late apoptotic cells at 40 uM after 24 hrs using annexin-V FITC/PI double staining by flow cytometry (reference value: 5.6%). In kind it is functional.
In series [12] the test system is K562. In words: Induction of apoptosis in human K562 cells assessed as viable cells at 40 uM after 24 hrs using annexin-V FITC/PI double staining by flow cytometry (reference value: 92.8%). Type of series: functional. The settings on record: K562, 24 h, read-out: Activity.
The target of series [13] is T1, Bcr/Abl fusion protein (Homo sapiens). In words: Inhibition of BCR-ABL-mediated STAT3 phosphorylation in human K562 cells at 40 uM after 6 hrs by phospho-flow cytometry. In kind it is cell-based. A digest of the protocol: as §1
The nature of series [14]: Cytotoxicity against human Bone marrow cells up to 160 uM after 72 hrs by alamar blue fluorescent staining. In kind it is cell-based. The note with it: bone marrow cell.

By Ki is commonly meant a dissociation constant, usually derived from enzyme kinetics or from competition with a known ligand. Higher therefore signals lower affinity. As usually defined, the IC50 is the concentration that inhibits the measured activity by half.

The structures appear in SMILES notation. Activity calls are given as the source filed them. The rule behind the calls is not given here.

T1 sequence (P00519 whole entry, looked up, the tested form may be a part): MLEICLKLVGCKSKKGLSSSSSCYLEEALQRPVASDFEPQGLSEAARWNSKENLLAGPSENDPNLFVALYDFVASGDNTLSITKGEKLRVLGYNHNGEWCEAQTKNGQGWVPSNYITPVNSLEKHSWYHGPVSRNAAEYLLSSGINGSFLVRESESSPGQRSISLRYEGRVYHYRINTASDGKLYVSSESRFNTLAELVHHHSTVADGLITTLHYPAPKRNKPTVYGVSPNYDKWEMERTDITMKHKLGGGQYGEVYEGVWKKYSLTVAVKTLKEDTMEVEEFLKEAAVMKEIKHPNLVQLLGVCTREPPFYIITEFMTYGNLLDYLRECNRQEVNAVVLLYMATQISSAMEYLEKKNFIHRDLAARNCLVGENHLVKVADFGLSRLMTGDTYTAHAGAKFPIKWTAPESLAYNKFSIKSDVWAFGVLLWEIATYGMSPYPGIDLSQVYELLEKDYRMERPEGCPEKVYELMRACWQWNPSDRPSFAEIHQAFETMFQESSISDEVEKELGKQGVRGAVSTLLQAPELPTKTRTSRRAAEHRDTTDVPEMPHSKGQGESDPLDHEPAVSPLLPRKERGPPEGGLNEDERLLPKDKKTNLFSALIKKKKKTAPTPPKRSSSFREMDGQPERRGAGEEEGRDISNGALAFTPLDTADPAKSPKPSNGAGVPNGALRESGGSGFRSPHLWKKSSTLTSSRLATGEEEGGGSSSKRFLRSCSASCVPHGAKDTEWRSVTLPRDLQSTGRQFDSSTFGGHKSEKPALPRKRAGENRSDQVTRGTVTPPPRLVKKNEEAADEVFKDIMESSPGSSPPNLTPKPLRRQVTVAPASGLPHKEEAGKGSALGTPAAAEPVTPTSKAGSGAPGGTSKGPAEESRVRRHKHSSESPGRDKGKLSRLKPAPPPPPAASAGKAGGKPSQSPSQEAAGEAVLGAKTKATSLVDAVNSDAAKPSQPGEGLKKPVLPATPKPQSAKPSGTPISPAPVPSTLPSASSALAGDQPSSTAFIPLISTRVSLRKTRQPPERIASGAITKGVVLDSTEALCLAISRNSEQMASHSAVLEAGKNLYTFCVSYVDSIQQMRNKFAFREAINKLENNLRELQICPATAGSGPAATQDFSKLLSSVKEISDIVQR
T1 sequence (P11274 whole entry, looked up, the tested form may be a part): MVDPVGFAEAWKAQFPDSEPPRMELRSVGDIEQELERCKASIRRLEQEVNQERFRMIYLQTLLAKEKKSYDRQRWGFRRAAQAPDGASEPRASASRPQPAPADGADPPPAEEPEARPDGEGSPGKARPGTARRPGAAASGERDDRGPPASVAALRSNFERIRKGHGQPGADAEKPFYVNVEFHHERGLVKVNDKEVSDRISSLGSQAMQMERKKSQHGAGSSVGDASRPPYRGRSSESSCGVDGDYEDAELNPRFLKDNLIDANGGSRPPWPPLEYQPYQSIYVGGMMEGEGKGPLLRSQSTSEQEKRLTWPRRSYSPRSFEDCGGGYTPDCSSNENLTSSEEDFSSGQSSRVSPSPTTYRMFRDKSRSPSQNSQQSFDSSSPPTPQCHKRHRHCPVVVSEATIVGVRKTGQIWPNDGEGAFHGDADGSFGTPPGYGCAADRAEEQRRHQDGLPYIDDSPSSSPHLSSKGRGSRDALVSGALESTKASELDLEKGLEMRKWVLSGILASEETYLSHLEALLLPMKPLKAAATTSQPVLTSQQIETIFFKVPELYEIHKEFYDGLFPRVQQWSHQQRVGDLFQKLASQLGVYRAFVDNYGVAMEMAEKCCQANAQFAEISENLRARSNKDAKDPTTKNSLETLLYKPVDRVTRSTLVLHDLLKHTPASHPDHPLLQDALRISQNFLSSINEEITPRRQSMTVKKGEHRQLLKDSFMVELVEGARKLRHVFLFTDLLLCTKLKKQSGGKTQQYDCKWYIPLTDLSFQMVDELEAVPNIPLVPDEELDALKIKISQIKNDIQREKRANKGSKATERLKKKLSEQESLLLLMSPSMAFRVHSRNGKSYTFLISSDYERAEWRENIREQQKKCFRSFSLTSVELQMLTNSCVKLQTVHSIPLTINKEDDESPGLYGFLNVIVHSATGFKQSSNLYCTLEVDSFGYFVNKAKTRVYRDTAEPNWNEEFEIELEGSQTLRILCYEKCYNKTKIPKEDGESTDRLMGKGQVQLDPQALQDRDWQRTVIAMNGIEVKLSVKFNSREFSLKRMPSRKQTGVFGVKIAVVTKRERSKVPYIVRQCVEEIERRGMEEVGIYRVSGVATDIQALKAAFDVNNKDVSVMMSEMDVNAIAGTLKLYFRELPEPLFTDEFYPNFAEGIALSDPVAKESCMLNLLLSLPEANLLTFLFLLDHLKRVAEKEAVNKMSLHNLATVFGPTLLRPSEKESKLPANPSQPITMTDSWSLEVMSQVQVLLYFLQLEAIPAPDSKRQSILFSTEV

With `Cc1cc(C)c(S(=O)(=O)N(C)CC(=O)N(Cc2ccc(C3CCCCC3)cc2)c2ccc(C(=O)O)c(O)c2)c(C)c1`, the Activity in the series with K562 [1] is recorded as 0.41%; in the series with K562 [7], 5.57%; in the series with K562 [11] it was 81.5%; in series [14], “Non-toxic”. Also, the inhibition entry in series [2], in series [3], in [9] and in series [10] was “Active” throughout. In addition, in [4], the inhibition result was “Dose-dependent effect”. Affinity in series [5] was put at a Ki of 9.7 µM. Also, the results for the IC50 (in series [6]; in the series with K562 [8]) were 100 µM and 42 µM, respectively. Besides, the viability at 40 µM in the series with K562 [12] was determined as 12.5%. For the same compound, the inhibition result in [13] was “inactive”.
